From PubChem BioAssay
Only some compounds are listed: those with a hit (about 2.4% of all), similar ones and a draw of the others.
GSIS activator: primary screen for activators of insulin secretion dependent on glucose, INS-1E cells, GLuc reporter luminescence; INS-1E GLuc reporter insulin secretion, 2-3 h; activation, % at 16.6 µM; hit rate 0.61% among 370,000; AID 743287;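 active = lowest replicate activation of at least 40%, so every replicate reaches that level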;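 note: 0% = median of neutral control wells and 100% = median of IBMX positive control wells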
dFosB act-1: activators of mouse delta FosB homodimer | P13346 | purified delta FosB, TAMRA-CDK5 oligo fluorescence polarization; percent of positive-control signal above neutral wells | activation, % at 25 µM | hit rate 0.99% among 340,000 | AID 493131;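 active = mean activation above about 17%, with every replicate also reaching it, limit read from the data, passing the limit was not always enough; inconclusive = only one of the two conditions met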
Cneo AK release: Cryptococcus neoformans lysis via adenylate kinase release; AID 651654; C. neoformans lysis, adenylate kinase release luminescence, 4 h; normalised: neutral wells 0, clomiphene wells 100; hit rate 0.2% among 360,000; lysis activity, % at 15 µM;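 active = mean lysis activity across replicates of at least 80%, whatever share of replicates individually reach that level; inactive = mean lysis activity below 80%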
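Signal: Adenylate kinase release luminescence | Assay system: Log-phase Cryptococcus neoformans yeast cells | Input: Cells at 5 × 10^6 per mL | Buffer or medium: Fresh YPD growth medium | Compound: Single dose | Schedule: Static 4 h at 37 °C with compound, 1 h detection | Controls: Clomiphene | Read-out: Luminescence rise reflecting yeast cell lysis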
miR122 inh: blocks miR-122 activity in Huh7 sensor cells | Huh7 miR-122 Renilla luciferase sensor, 48 h; neutral wells = 0, positive control = 100 | activation (reporter increase), % at 12.5 µM | hit rate 0.3% among 340,000 | AID 602342;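 active = mean replicate activation score at least 90 and every replicate individually at or above 90; inconclusive = only one of the two criteria met; inactive = neither criterion met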;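 note: higher luciferase means less miR-122 activity so hits act as miR-122 inhibitors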
HIV Env fusion: inhibitors of HIV Env-mediated cell fusion | HeLa-JRFL Env/CEM21 cell fusion, luciferase | inhibition, % at 12.3 µM | hit rate 1.1% among 360,000;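 active = mean replicate inhibition score of at least 50 and every replicate individually at or above 50; inconclusive = only one of the two criteria met; inactive = mean below 50 and not all replicates reaching 50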;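 note: 0% = plate neutral controls and 100% = maraviroc near 300 nM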
Rtt109 Vps75: C. albicans Rtt109 histone acetyltransferase inhibition | Q5AAJ8 | purified Rtt109/Vps75, ThioGlo CoA-SH fluorescence, 4 h | inhibition, % at 34.9 µM | hit rate 0.16% among 330,000 | AID 540336;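 active = inhibition of at least 50% in every replicate; inconclusive = best replicate reaches 50% inhibition but some replicates fall short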
Target sequence (Q5AAJ8 whole entry, looked up): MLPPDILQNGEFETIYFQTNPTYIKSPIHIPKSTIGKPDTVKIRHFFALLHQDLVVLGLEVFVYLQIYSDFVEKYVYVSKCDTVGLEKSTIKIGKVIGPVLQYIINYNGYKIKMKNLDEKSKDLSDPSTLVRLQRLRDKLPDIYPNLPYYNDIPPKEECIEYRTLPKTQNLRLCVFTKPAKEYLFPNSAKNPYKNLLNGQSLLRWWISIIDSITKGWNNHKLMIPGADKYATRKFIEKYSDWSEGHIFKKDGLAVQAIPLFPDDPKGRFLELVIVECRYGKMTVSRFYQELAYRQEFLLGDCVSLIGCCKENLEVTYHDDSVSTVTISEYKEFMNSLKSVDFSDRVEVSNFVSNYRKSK
dFosB act-2: activators of mouse delta FosB homodimer DNA binding; shares compounds with dFosB act-1; purified delta FosB, TAMRA-CDK5 oligo fluorescence polarization; normalised: neutral wells 0, positive control 100; activation, % at 24.9 µM; 2,400 tested, under 10 active; AID 588690;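 active = highest replicate activation at or above 34% and every replicate reaching that threshold; inconclusive = meets only one of the two criteria; inactive = meets neither criterion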;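 note: higher polarization means more probe DNA bound by delta FosB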
* hit, by the source's call; ? = inconclusive; . = not tested or not shown; [ ] = remark or other dose.

SMILES	GSIS activator	dFosB act-1	Cneo AK release	miR122 inh	HIV Env fusion	Rtt109 Vps75	dFosB act-2
Cc1ccc(Cn2c(=N)n(CC(=O)c3ccccc3)c3ccccc32)cc1	11	30*	.	.	19	.	8
C=CCn1c(SCC(=O)NCc2ccc3c(c2)OCO3)nc2scc(-c3ccc(F)cc3)c2c1=O	112*	45*	0	1	107*	-4	1
Cc1ccc(-c2cc(C(F)F)nc3sc4c(=O)[nH]cnc4c23)cc1	-7	33*	8	.	.	-1	0
Cc1ccsc1C(=O)NNC(=O)Nc1ccc(Cl)c(Cl)c1	.	25*	0	11	-75	10	0
CN1C(=O)c2cc(NC(=O)c3ccc(F)cc3)ccc2OC[C@@H]2O[C@H](CC(=O)NC3CCC3)CC[C@H]21	-7	.	70	26[16.7 µM]	-21[16.7 µM]	.	.
O=C(COC(=O)/C=C/c1cccc(Br)c1)NCc1cccs1	-2	46*	-8	.	.	5	3
COc1ccccc1NC(C)=O	.	-2	1	9	.	-4	.
Cc1cc(=O)n2c(C(=O)Nc3ccc(C)c(C)c3)c(C(=O)Nc3ccccc3)sc2n1	6	34*	.	.	-10	5	1
CS(=O)(=O)N1CCCCC1c1cc(C(=O)Nc2ccccc2)no1 (configuration not stated)	-2	.	2	-3	-5	.	.
C[C@@H](NC(=O)C[C@@H]1C[C@H]2c3cc(NC(=O)Nc4ccccc4F)ccc3O[C@H]2[C@@H](CO)O1)c1ccccc1	-5	.	2	2[16.7 µM]	15[16.7 µM]	.	.
NC(=O)c1ccc(NC(=O)CSC2=Nc3ccccc3C3CC=NN23)cc1 (configuration not stated)	.	25*	0	-1	.	-3	-2
CCc1ccc(NC(=O)C(C)OC(=O)c2cc(=O)[nH]c3ccc(S(=O)(=O)Nc4ccc(F)cc4)cc23)cc1 (configuration not stated)	5	100*	.	.	17	4	-2
CCCNC(=O)C[C@@H]1CC[C@H]2[C@H](COc3ccc(NC(=O)C4CCCC4)cc3C(=O)N2C)O1	-1	.	5	20[16.7 µM]	-3[16.7 µM]	.	.
C[C@H](CO)N1C[C@H](C)[C@H](CN(C)C(=O)Nc2ccc(F)cc2)Oc2c(NS(=O)(=O)c3ccccc3)cccc2C1=O	-16	.	-3	3[16.7 µM]	.	.	.
O=S(=O)(Nc1ccc2c(c1)nc1n2CCN(Cc2ccccc2)C1)c1ccccc1	.	24*	.	.	26	-12	-3
C[C@@H]1CN([C@H](C)CO)S(=O)(=O)c2ccc(C#CC3(O)CCCC3)cc2O[C@@H]1CN(C)C(=O)Cc1cccnc1	3	.	0	-4[16.7 µM]	-210[16.7 µM]	.	.
CC(C)(C)[S@](=O)N1Cc2cc(C(=O)N[C@@H]3CCN(Cc4ccccc4)C3)nc(-c3cccc(-c4cncnc4)c3)c2[C@@H]1CCO	-4	.	.	.	.	.	.
O=C(Cn1nc(C(=O)O)c2ccccc2c1=O)Nc1ccc(F)cc1F	32	26*	-2	-4	2	-13	3
CCOc1ccc(CCNC(=O)Cn2c(-c3nonc3N)nc3ccccc32)cc1OCC	.	24*	0	3	7	-5	-1
CNC(=O)C[C@H]1CC[C@H]2[C@@H](COc3ccc(NC(=O)c4cccc(F)c4)cc3C(=O)N2C)O1	5	.	-2	0[16.7 µM]	8[16.7 µM]	.	.
CCOC(=O)c1ccc(Nc2ccc(-c3ccc(OC)c(OC)c3)nn2)cc1	0	-19	3	5	-16	18	.
CCC(=O)Nc1ccc2c(c1)OC[C@@H](C)N(S(=O)(=O)c1cn(C)cn1)C[C@@H](C)[C@H](OC)CN(C)C2=O	0	.	-4	.	.	.	.
COc1ccc(-c2ccc(/C=N/NC(=O)c3cccnc3)o2)c([N+](=O)[O-])c1	-23	50*	15	10	.	-10	-1
O=C(Nc1ccc(F)cc1)Nc1nnc(Cc2ccccc2F)s1	4	21*	1	-2	18	1	-1
COc1cc2c(cc1OC)-c1nc3ccccc3c(=O)n1C(C)(C)C2	.	-5	-6	-1	3	4	.
CCC(=O)N1CCC2(CC1)CN(CC1CCOCC1)[C@H](CO)c1c2c2ccc(OC)cc2n1C	-8	.	.	.	.	.	.
